Measurements: paper PMC2800230 (Nucleic Acids Research, 2009)
Entries after “also recorded” stand apart in the source; their conditions may differ. The star is where a group is joined. Biotin = O=C1N[C@H]2[C@H](CS[C@H]2CCCCC(=O)*)N1; Ahx = NCCCCCC(=O)O

How the values were obtained:
RAD51 = details: in contrast to BRC4; ref [20],[21],[39]; cited from earlier work
RAD51-dsDNA filament = assay: EMSA of RAD51 nucleoprotein filament formation on dsDNA; assay type: biochemical, human; details: RAD51 2 µM, result in words
Procedure, shortened: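 Untagged RAD51 (2 µM) was pre-incubated with BRC peptides at stated µM concentrations for 10 min on ice. Complexes were resolved on 0.5% agarose in TAE (50 mA, 4 h, 4°C) and phosphorimaged.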

[1] = system: mCherry-RAD51 RAD51^LLRR-EEAA; assay: Bio-BRC4 pull-down from DT40 whole-cell extract: mCherry-RAD51^LLRR-EEAA; assay type: binding, human; details: lysates of untreated DT40 cells also expressing HsRAD51^Tet off; western blot
Procedure, shortened: (§1)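 Lysates from untreated Rad51−/− DT40 cells (no doxycycline) expressing mCherry-tagged wild-type or mutant human RAD51 alongside wild-type HsRAD51Tet off were incubated with BRC4 peptide. The peptide carried an N-terminal biotin on a 6-aminohexanoic acid spacer and a C-terminal amide, was HPLC-purified to 95%, and was bound to streptavidin-coated magnetic beads. Captured RAD51 species were detected by SDS–PAGE and immunoblotting.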

[2] = system: mCherry-RAD51 RAD51^LL-EE; assay: Bio-BRC4 pull-down from DT40 whole-cell extract: mCherry-RAD51^LL-EE; assay type: binding, human; details: lysates of untreated DT40 cells also expressing HsRAD51^Tet off; western blot
Procedure, shortened: as §1

mCherry-RAD51^WT = assay: Bio-BRC4 pull-down from DT40 whole-cell extract: mCherry-RAD51^WT; assay type: binding, human; details: lysates of untreated DT40 cells; streptavidin magnetic beads; western blot
Procedure, shortened: as §1

BRC4–RAD51 interaction = assay type: binding, human; details: competitive ELISA; comparison in words
Procedure, shortened: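 Solid-phase BRC4 peptide was bound by recombinant full-length human RAD51 in solution. The RAD51 was thrombin-cleaved overnight at 22°C from GST-RAD51 expressed in E. coli BL21, then dialysed into PBS. Wild-type or mutant biotinylated BRC peptides were added as soluble competitors. Absorbance is given as mean percentage (SEM) of triplicates, normalised to the positive control without soluble inhibitor.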

[3] = target: T1, Recombinant full-length RAD51, cleaved from GST-RAD51 (human, UniProt Q06609 1-339); assay: ELISA
T1 sequence (looked up): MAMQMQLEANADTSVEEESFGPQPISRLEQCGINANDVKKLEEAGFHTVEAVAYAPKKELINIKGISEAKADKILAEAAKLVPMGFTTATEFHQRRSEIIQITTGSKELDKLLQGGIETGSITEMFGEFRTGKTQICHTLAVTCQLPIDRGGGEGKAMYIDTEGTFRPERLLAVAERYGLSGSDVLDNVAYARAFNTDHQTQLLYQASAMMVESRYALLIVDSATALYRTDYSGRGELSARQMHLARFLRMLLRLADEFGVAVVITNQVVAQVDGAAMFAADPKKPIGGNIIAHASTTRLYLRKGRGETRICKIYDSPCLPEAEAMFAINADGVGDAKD

[4] = target: T2, Untagged recombinant RAD51 (human, UniProt Q06609 1-339); assay: native gel or EMSA
T2 sequence (looked up): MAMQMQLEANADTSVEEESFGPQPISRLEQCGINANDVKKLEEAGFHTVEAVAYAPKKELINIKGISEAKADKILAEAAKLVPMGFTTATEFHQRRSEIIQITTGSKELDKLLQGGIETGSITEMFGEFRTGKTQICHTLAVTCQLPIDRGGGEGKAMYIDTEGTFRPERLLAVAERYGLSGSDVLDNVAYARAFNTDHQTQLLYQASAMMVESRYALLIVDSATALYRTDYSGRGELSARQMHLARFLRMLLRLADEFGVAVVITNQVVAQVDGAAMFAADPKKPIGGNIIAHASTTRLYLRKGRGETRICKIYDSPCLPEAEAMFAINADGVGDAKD

RAD51 R250A = RAD51 R250A (Homo sapiens, UniProt Q06609 1-339, R250A); assay: streptavidin-bead pull-down
RAD51 (WT) = target: T3, RAD51 (WT) (Homo sapiens, UniProt Q06609 1-339); assay: streptavidin-bead pull-down
T3 chain: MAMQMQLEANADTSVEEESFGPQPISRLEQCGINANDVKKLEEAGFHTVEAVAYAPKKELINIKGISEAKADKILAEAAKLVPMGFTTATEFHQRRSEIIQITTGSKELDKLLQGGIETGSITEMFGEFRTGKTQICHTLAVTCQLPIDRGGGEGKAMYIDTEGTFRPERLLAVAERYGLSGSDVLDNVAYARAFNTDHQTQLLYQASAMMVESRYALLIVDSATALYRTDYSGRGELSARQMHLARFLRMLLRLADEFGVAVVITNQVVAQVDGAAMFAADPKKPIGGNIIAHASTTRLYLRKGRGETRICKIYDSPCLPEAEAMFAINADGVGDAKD

IENSALAFYTSCSRKTSVSQTSLLEAKKWLREGIF [BRC5]
affinity for RAD51 among the human BRC repeats (RAD51): lowest affinity

KEPTLLGFHTASGKKVKIAKESLDKVKNLFDEKEQ [BRC4]
inhibition of complex (filament) formation at higher concentrations (RAD51-dsDNA filament): filament formation is prevented | pull-down of mCherry-RAD51^LLRR-EEAA by Bio-BRC4 [1]: defective in binding to Bio-BRC4 | pull-down of mCherry-RAD51^LL-EE by Bio-BRC4 [2]: defective in binding to Bio-BRC4 | pull-down of mCherry-RAD51^WT by Bio-BRC4 (mCherry-RAD51^WT): can also be pulled-down by Bio-BRC4

KEPTLLGFHTASGKKVKVSQTSLLEAKKWLREGIF [BRC^45]
inhibition of complex (filament) formation at higher concentrations (RAD51-dsDNA filament): inhibits complex formation when present in higher amounts | permissive (super-shift) and inhibitory behaviours in the EMSA (RAD51-dsDNA filament): exhibits both behaviours; also recorded: Concentration dependent super-shift and subsequent inhibition of filament formation | potency at competing the BRC4–RAD51 interaction relative to another peptide (BRC4–RAD51 interaction): more potent than BRC4

B1: BRC^45 chimaeric peptide (N-terminal 17 residues of BRC4 and C-terminal 18 residues of BRC5) (peptide)
peptide: {Biotin-Ahx}-KEPTLLGFHTASGKKVKVSQTSLLEAKKWLREGIF-NH2
SMILES: CC[C@H](C)[C@H](NC(=O)CNC(=O)[C@H](CCC(=O)O)NC(=O)[C@H](CCCNC(=N)N)NC(=O)[C@H](CC(C)C)NC(=O)[C@H](Cc1c[nH]c2ccccc12)NC(=O)[C@H](CCCCN)NC(=O)[C@H](CCCCN)NC(=O)[C@H](C)NC(=O)[C@H](CCC(=O)O)NC(=O)[C@H](CC(C)C)NC(=O)[C@H](CC(C)C)NC(=O)[C@H](CO)NC(=O)[C@@H](NC(=O)[C@H](CCC(N)=O)NC(=O)[C@H](CO)NC(=O)[C@@H](NC(=O)[C@H](CCCCN)NC(=O)[C@@H](NC(=O)[C@H](CCCCN)NC(=O)[C@H](CCCCN)NC(=O)CNC(=O)[C@H](CO)NC(=O)[C@H](C)NC(=O)[C@@H](NC(=O)[C@H](Cc1c[nH]cn1)NC(=O)[C@H](Cc1ccccc1)NC(=O)CNC(=O)[C@H](CC(C)C)NC(=O)[C@H](CC(C)C)NC(=O)[C@@H](NC(=O)[C@@H]1CCCN1C(=O)[C@H](CCC(=O)O)NC(=O)[C@H](CCCCN)NC(=O)CCCCCNC(=O)CCCC[C@@H]1SC[C@@H]2NC(=O)N[C@@H]21)[C@@H](C)O)[C@@H](C)O)C(C)C)C(C)C)[C@@H](C)O)C(=O)N[C@@H](Cc1ccccc1)C(N)=O
binding result [3]: binds | binding result [4]: binds

B2: BRC4 peptide (human BRCA2 BRC repeat 4, 35-mer) (peptide)
peptide: KEPTLLGFHTASGKKVKIAKESLDKVKNLFDEKEQ
modifications: N-terminal biotin attached through a 6-aminohexanoic acid spacer; C-terminal amide
binding result [3]: binds

B3: 60-mer ssDNA (ssDNA)
DNA: TACTGCCATTCTGTATCGCTTATCGAGTAGTTACCTGCCTAGCATTGCCACTCATAGCCT
binding result (RAD51 R250A): binds | binding result (RAD51 (WT)): binds

B4: 60-mer dsDNA (dsDNA)
DNA 1: TACTGCCATTCTGTATCGCTTATCGAGTAGTTACCTGCCTAGCATTGCCACTCATAGCCT
DNA 2: AGGCTATGAGTGGCAATGCTAGGCAGGTAACTACTCGATAAGCGATACAGAATGGCAGTA
binding result (RAD51 R250A): binds | binding result (RAD51 (WT)): binds
